# Test results as given in ChEMBL document CHEMBL1833953, “Design, synthesis, and evaluation of a novel dual FMS-like tyrosine kinase 3/stem cell factor receptor (FLT3/c-KIT) inhibitor for the treatment of acute myelogenous leukemia” (J Med Chem, 2011).
# Tests used:
# [1] = target: T1, Aurora kinase A (Homo sapiens, UniProt O14965); experiment: Inhibition of Aurora A by spectrophotometry
# T1 sequence (O14965 whole entry): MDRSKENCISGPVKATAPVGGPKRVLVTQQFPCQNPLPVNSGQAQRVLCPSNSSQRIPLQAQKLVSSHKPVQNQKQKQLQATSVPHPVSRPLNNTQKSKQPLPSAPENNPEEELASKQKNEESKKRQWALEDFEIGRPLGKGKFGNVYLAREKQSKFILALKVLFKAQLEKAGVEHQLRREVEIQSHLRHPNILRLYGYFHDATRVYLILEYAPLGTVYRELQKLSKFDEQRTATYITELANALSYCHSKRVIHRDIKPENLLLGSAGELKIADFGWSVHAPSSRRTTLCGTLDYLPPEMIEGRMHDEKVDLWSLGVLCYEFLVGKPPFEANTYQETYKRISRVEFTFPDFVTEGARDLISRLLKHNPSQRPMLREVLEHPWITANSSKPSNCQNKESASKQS
# [2] = target: Mast/stem cell growth factor receptor Kit (Homo sapiens, UniProt P10721); experiment: Displacement of [33P]ATP from human recombinant c-KIT domain after 20 mins by scintillation counting
# Sequence of Mast/stem cell growth factor receptor Kit (P10721 whole entry, the tested form may be a part): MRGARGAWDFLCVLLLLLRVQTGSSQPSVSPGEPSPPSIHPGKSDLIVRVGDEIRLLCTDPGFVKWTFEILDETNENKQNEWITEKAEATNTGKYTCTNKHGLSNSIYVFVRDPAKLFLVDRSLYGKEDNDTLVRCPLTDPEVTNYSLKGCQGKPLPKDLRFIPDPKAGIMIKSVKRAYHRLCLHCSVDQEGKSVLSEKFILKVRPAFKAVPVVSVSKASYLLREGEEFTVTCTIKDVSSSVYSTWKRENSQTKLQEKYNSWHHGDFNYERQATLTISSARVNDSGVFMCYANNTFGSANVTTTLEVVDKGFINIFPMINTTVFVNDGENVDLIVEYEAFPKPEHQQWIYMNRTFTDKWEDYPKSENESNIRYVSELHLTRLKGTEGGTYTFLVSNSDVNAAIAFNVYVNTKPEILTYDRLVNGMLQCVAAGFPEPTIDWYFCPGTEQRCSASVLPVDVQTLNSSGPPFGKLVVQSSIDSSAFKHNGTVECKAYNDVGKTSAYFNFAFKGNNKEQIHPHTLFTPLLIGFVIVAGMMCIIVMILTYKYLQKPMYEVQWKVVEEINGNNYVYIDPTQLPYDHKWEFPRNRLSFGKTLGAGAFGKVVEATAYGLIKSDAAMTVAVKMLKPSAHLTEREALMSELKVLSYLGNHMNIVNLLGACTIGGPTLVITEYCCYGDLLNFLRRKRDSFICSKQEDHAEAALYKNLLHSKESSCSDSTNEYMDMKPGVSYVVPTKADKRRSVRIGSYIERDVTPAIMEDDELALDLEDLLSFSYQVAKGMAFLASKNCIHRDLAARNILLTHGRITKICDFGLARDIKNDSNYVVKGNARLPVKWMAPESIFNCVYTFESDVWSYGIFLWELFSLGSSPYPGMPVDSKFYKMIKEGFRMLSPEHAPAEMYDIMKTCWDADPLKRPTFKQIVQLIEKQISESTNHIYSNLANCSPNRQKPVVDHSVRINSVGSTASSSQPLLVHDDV
# Summary of the method: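 Radiometric kinase assay run in 100 mM HEPES pH 7.5 with 10 mM MgCl2, 25 mM NaCl, 0.01% BSA, 1 mM DTT and 0.5 mg/mL polyE4Y. Enzyme was 5 nM c-KIT with 700 μM 33P-ATP; inhibitor was added from DMSO. The reaction was started with ATP/substrate, run 20 min, stopped with 20% TCA/4 mM ATP, filtered, washed with 5% TCA and counted by scintillation.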
# [3] = target: T2, Receptor-type tyrosine-protein kinase FLT3 (Homo sapiens, UniProt P36888); experiment: Displacement of [33P]ATP from human recombinant FLT3 domain after 20 mins by scintillation counting
# T2 sequence (P36888 whole entry): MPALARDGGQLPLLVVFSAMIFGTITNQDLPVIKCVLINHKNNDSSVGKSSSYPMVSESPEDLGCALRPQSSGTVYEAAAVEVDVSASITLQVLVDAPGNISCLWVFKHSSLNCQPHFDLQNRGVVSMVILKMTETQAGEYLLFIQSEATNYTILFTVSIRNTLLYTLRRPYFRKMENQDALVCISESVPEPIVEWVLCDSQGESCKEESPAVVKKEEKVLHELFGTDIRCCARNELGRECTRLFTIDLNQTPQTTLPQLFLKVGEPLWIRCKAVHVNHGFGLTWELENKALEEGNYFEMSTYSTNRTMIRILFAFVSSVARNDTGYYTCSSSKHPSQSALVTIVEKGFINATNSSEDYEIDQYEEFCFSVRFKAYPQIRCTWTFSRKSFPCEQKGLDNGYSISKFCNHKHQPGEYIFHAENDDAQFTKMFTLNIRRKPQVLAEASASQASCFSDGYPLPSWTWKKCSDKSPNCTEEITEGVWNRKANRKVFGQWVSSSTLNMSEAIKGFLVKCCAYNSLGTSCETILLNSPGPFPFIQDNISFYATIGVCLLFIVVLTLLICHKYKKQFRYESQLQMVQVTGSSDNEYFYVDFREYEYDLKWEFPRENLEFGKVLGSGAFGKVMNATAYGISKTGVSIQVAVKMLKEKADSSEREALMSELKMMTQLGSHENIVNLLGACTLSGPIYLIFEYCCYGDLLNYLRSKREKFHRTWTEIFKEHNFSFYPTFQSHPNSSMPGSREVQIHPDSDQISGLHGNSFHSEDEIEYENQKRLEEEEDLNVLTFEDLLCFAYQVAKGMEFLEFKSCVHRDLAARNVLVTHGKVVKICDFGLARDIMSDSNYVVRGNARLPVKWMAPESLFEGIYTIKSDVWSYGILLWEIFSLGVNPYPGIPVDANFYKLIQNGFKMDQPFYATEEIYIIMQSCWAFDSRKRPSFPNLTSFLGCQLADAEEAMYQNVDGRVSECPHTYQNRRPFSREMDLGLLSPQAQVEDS
# [4] = target: Tyrosine-protein kinase JAK2 (Homo sapiens, UniProt O60674); experiment: Inhibition of JAK2 by spectrophotometry
# Sequence of Tyrosine-protein kinase JAK2 (O60674 whole entry): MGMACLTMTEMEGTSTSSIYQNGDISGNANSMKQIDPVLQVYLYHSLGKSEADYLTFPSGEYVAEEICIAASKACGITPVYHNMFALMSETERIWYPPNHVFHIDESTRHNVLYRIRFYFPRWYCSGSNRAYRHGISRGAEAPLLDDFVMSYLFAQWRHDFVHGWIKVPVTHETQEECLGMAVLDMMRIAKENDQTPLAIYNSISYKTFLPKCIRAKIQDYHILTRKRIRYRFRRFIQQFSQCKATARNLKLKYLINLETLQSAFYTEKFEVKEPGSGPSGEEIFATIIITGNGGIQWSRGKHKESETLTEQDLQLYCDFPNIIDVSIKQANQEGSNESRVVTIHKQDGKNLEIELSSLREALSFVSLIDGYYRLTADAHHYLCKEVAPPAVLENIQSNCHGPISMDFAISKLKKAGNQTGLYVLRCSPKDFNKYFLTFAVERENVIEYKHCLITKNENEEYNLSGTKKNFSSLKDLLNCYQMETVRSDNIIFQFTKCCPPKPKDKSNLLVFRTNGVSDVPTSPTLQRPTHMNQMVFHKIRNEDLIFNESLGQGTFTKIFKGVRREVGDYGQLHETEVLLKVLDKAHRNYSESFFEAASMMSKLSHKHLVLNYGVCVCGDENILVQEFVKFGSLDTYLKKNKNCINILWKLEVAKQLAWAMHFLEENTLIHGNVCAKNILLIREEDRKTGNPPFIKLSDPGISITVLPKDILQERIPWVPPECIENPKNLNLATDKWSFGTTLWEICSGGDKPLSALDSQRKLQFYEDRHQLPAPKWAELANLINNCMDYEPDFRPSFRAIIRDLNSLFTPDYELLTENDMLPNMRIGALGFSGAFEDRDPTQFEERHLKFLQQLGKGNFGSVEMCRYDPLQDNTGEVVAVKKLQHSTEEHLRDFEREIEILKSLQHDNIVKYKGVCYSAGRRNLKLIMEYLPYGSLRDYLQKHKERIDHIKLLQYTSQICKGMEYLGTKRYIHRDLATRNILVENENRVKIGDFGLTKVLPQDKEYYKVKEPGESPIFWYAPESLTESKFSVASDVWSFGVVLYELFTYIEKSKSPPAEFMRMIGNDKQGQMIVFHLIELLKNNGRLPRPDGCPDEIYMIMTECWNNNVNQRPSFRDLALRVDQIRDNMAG
# [5] = target: T3, Interleukin-1 receptor-associated kinase 4 (Homo sapiens, UniProt Q9NWZ3); experiment: Inhibition of IRAK4 by spectrophotometry
# T3 sequence (Q9NWZ3 whole entry): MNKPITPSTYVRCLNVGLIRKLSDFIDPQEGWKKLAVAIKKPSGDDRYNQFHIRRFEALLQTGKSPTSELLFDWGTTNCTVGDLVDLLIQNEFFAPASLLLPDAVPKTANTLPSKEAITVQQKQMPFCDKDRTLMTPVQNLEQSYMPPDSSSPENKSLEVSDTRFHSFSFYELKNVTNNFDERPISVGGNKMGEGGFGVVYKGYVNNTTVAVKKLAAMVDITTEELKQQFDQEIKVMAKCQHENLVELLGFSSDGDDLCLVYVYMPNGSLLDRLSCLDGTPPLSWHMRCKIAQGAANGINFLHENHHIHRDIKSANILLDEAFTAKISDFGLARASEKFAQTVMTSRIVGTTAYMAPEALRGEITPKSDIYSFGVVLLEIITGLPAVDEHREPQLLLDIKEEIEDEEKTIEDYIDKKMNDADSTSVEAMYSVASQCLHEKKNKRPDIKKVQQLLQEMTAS
# [6] = Clearance in iv dosed rat; type: ADME, organism-based; conditions: in vivo
# [7] = Half life in iv dosed rat; type: ADME, organism-based; conditions: in vivo
# [8] = tested on: MV4-11; experiment: Cytotoxicity against human MV411 cells
Compound,Ki [1] [nM],Ki [2] [nM],Ki [3] [nM],Ki [4] [nM],Ki [5] [nM],clearance [6] [mL/min/kg],half-life [7] [h],IC50 [8] [nM]
COc1cc(N2CCOCC2)ccc1Nc1nc(N)n(-c2ccc(C#N)cn2)n1,2600,205,22,> 4000,340,,,
Nc1nc(Nc2cccc(C(=O)N3CCOCC3)c2)nn1-c1ccccn1,,10,,,,16.7,2.92,
Nc1nc(Nc2ccc(N3CCOCC3)cc2)nn1-c1ccccn1,,,,,,31.1,2.84,2
Nc1nc(Nc2cc(N3CCOCC3)ccc2F)nn1-c1ccccn1,> 3000,37,12,590,440,,,
CC(=O)Nc1ccc(Nc2nc(N)n(-c3ccccn3)n2)cc1,,240,,,,42.1,1.33,18
CC(=O)N1CCC(c2ccc(Nc3nc(N)n(-c4ccccn4)n3)cc2)C1 (centres undefined),,< 50,,,,25.1,1.42,1
